Assay outcomes as filed in PubChem BioAssay.
Compounds with a hit are over-represented: about 1.7% of the library has one in this group of screens.
SUMO1 PPI mod – SUMO1-SIM interaction modulation; SUMO1 binding to a labelled peptide, TR-FRET, 1 h; inhibition, % at 20 µM; P63165; hit rate 0.33% among 360,000; in the data active = inhibition above about 37%
DNMT1 inh – DNMT1 (human) enzyme inhibition | inhibition (reported as % activation of signal), % at 10 µM | P26358 | DNMT1 molecular beacon, Hinp1I cleavage, fluorescence | hit rate 0.83% among 360,000 | AID 588458; in the data active = inhibition above about 50%
Target sequence (P26358 504-1616 limits assumed): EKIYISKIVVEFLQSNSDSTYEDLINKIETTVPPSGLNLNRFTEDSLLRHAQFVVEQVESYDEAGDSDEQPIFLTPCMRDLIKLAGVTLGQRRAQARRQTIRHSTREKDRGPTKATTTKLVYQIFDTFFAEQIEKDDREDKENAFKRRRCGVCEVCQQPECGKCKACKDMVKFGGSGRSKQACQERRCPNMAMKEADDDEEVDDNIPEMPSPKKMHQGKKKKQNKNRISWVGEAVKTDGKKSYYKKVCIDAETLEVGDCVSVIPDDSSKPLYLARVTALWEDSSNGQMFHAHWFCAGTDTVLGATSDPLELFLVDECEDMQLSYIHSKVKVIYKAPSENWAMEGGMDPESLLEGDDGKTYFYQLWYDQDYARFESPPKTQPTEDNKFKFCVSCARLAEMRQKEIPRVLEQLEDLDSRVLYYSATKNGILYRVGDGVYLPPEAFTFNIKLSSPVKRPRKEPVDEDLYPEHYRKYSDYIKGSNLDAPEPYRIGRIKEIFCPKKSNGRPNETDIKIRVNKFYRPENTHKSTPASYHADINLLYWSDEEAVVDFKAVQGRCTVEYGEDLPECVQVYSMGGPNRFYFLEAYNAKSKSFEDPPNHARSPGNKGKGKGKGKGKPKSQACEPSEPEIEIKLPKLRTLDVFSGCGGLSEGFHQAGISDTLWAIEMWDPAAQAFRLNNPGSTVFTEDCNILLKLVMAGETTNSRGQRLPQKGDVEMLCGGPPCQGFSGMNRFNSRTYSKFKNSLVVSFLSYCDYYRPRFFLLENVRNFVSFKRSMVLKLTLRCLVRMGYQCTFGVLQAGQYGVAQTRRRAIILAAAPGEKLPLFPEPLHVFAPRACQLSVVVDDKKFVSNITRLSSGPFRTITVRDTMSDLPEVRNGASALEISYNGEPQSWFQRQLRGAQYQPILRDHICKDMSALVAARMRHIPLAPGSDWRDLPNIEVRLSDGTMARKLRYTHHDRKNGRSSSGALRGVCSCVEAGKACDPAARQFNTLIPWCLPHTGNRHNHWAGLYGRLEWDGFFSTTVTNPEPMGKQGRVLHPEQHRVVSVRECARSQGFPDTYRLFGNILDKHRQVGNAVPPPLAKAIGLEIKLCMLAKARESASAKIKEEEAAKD
STEP block – STEP (human) phosphatase inhibition; recombinant STEP, OMFP fluorogenic substrate, fluorescence; inhibition, % at 20 µM; hit rate 0.25% among 360,000; AID 588621;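 active = inhibition at 20 µM, scaled per plate between control wells, above about 37%, limit read from the data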
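System: STEP phosphatase, cell-free reaction; Buffer or medium: Bis-Tris pH 6.0 buffer with DTT, detergent; Incubation: 20 min at room temperature, dark; Measured by: fluorescence, 480/540 nm.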
LMPTP block – LMPTP (human) inhibition. AID 651560. P24666. recombinant LMPTP-A, OMFP fluorogenic substrate, fluorescence intensity. hit rate 0.22% among 360,000. inhibition, % at 20 µM;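 active = compounds that cut the enzyme signal by at least half of the control window in the single-dose screen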
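material = LMPTP-A | quantity = 0.625 nM enzyme | reagent = OMFP substrate, 400 µM final | buffer or medium = Bis-Tris pH 6.0, DTT, detergent | detection = endpoint fluorescence intensity from OMFP dephosphorylation | dosing = single 20 µM dose | read-out basis = % inhibition relative to no-enzyme and uninhibited control wells | control set = no-enzyme and uninhibited controls | timing = 50 min at room temperature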
Scp-1 inhibitor – inhibitors of human Scp-1 phosphatase. Recombinant Scp1, phosphopeptide, malachite green phosphate absorbance. inhibition, % at 20 µM. Q9GZU7. hit rate 0.88% among 340,000;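 active = inhibition above about 50% at 20 µM, limit read from the data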
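Assay system: SCP-1 catalytic fragment, aa 76-261 | Buffer or medium: Tris acetate buffer pH 5.5 with MgCl2 and Tween-20 | Compound: One concentration, 20 µM, with 1.0% DMSO | Also added: Phospho 17-mer peptide substrate | Signal: Absorbance at 630 nm | Incubation: 45 min enzyme reaction at room temperature | Measure: % inhibition of SCP-1 phosphate liberation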
Scp1 confirm – Scp-1 (human) inhibition, single-dose confirmed. shares compounds with Scp-1 inhibitor. recombinant SCP-1 catalytic domain, phosphate release, malachite green absorbance. inhibition, % at 20 µM. hit rate 61% among 2,500
Scp-1 MG ctr – colorimetric interference in Scp-1 counter-screen. 2,500 tested, under 10 active. Colorimetric interference counterscreen, malachite green absorbance 630 nm. shares compounds with Scp-1 inhibitor. apparent inhibition (interference), % at 20 µM;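 note: compounds added after enzyme reaction finished so only phosphate colour detection is probed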
Scp-1 Tm shift – validation of human Scp-1 inhibitors by thermal shift binding; shares compounds with Scp-1 inhibitor; Recombinant SCP1, Sypro Orange thermal shift Tm; thermal shift relative to vanadate control, % at 40 µM; hit rate 25% among 1,500; AID 540329;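 active = substances whose mean melting-temperature shift, as a percentage of the reference inhibitor's shift, reaches about 5.3%, limit read from the data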
A number is an active result.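 Rule for the calls, unless noted: active = inhibition of at least 30% at 20 µM; inactive = the rest.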

`O=c1oc2ccccc2c2c1ccc1ccccc12` gave SUMO1 PPI mod inactive, DNMT1 inh inactive, STEP block inactive, LMPTP block inactive, Scp-1 inhibitor 80, Scp1 confirm inactive and Scp-1 MG ctr inactive.
Screening O=c1c2ccccc2oc2nc(-c3ccco3)n(Cc3ccccc3)c(=O)c12 returned SUMO1 PPI mod inactive, DNMT1 inh inactive, STEP block inactive, LMPTP block inactive, Scp-1 inhibitor 50.1, Scp1 confirm 55.7, Scp-1 MG ctr inactive and Scp-1 Tm shift inactive.
For COc1ccc(CN(C)CC(=O)Nc2ccccc2C(=O)NC2CC2)cc1OC the results were SUMO1 PPI mod inactive, DNMT1 inh inactive, STEP block inactive, LMPTP block inactive and Scp-1 inhibitor inactive.
Screening CC1(C(=O)NCC2CC2)Cc2c(-c3ccc4c(c3)OCO4)ccnc2O1 (stereo not drawn) returned SUMO1 PPI mod inactive, DNMT1 inh inactive, STEP block inactive and LMPTP block inactive.
Screening Cc1ccc(NC(=O)CN2C(=O)S/C(=C\c3ccccn3)C2=O)cc1C returned SUMO1 PPI mod inactive, DNMT1 inh inactive, STEP block inactive, LMPTP block inactive and Scp-1 inhibitor inactive.
Nn1cnc2c(c1=O)C1(CCCCC1)Cc1ccccc1-2 was read as SUMO1 PPI mod inactive, DNMT1 inh inactive, STEP block inactive, LMPTP block inactive and Scp-1 inhibitor inactive.
O=c1nc(SCc2cccc(C(F)(F)F)c2)nc2ccccn12 was read as SUMO1 PPI mod inactive, DNMT1 inh inactive, STEP block inactive, LMPTP block inactive and Scp-1 inhibitor inactive.
Screening CCN(CC(=O)Nc1ccc(OC)cc1)C(=O)Cc1coc2cc(C)c(C)cc12 returned SUMO1 PPI mod inactive, DNMT1 inh inactive, STEP block inactive, LMPTP block inactive and Scp-1 inhibitor inactive.
`CC(C)c1ccc(-c2c(C#N)c(N)nc3c2CCCCC3)cc1` gave SUMO1 PPI mod inactive, DNMT1 inh inactive, STEP block inactive, LMPTP block inactive, Scp-1 inhibitor 100, Scp1 confirm inactive and Scp-1 MG ctr inactive.
`O=C(O)C1CCCCC1C(=O)Nc1cccc(Br)c1` (stereo not drawn) gave SUMO1 PPI mod inactive, DNMT1 inh 103, STEP block 98, LMPTP block 61, Scp-1 inhibitor 84, Scp1 confirm 63, Scp-1 MG ctr inactive and Scp-1 Tm shift inactive.
`O=C1Nc2ccccc2C1(c1ccccc1)c1ccccc1` gave SUMO1 PPI mod inactive, DNMT1 inh inactive, STEP block inactive, LMPTP block inactive and Scp-1 inhibitor inactive.
Cn1c(SCC(=O)O)nc2sc3c(c2c1=O)CCC3 was read as SUMO1 PPI mod inactive, DNMT1 inh inactive, STEP block inactive, LMPTP block inactive and Scp-1 inhibitor inactive.
Screening Cc1ccc(S(=O)(=O)CCC(=O)N2CCN(c3ccc([N+](=O)[O-])cc3)CC2)cc1 returned SUMO1 PPI mod inactive, DNMT1 inh inactive, STEP block inactive, LMPTP block inactive, Scp-1 inhibitor 59, Scp1 confirm inactive and Scp-1 MG ctr inactive.
For O=C(COC(=O)C1CCC(=O)N1)Nc1ccc(Cl)cc1Cl (stereo not drawn) the results were SUMO1 PPI mod inactive, DNMT1 inh inactive, STEP block inactive, LMPTP block inactive and Scp-1 inhibitor inactive.
Screening CCOC(=O)N(O)c1ccc(C=Cc2ccccc2)cc1 returned SUMO1 PPI mod inactive, DNMT1 inh inactive, STEP block inactive, LMPTP block inactive, Scp-1 inhibitor 59, Scp1 confirm 50, Scp-1 MG ctr inactive and Scp-1 Tm shift inactive.
